Measured values published in ChEMBL document CHEMBL1144880, “Identification of phenylisoxazolines as novel and viable antibacterial agents active against Gram-positive pathogens” (J Med Chem, 2003).

Assays:
[1] = Oral bioavailability in rat (Sprague-Dawley) (male) (dose 10 mg/kg i.v.); format: ADME, organism-based; conditions: in vivo
In short: (§1)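 Male Sprague-Dawley rats dosed intravenously or orally. Intact compound measured in plasma by HPLC-UV after protein-precipitation sample preparation. Half-life reported as harmonic mean apparent terminal disposition half-life. Bioavailability is absolute oral bioavailability. Some comparator values are archival data.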

[2] = Oral bioavailability in rat (Sprague-Dawley) (male) (dose 25 mg/kg p.o.); format: ADME, organism-based; conditions: in vivo; in short: as §1
[3] = Cmax value in Male Sprague-Dawley Rat at dose 10 (mg/kg iv); format: ADME, organism-based; parameters: dose 10 mg/kg, route intravenous; conditions: in vivo; in short: as §1
[4] = Cmax value in Male Sprague-Dawley Rat at dose 25 (mg/kg po); format: ADME, organism-based; parameters: dose 25 mg/kg, route oral; conditions: in vivo; in short: as §1
[5] = Tmax value in Male Sprague-Dawley Rat at dose 25 (mg/kg po) [tmax (h)]; format: ADME, organism-based; conditions: in vivo; in short: as §1
[6] = Volume distribution in Male Sprague-Dawley Rat (10 mg/kg iv); format: ADME, organism-based; conditions: in vivo, read-out: Vss
In short: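 Male Sprague-Dawley rats given the compound intravenously. Intact compound in plasma was measured by HPLC-UV after protein-precipitation sample preparation.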

[7] = Harmonic mean apparent terminal disposition half-life [t1/2beta (h)] in Male Sprague-Dawley Rat at dose 10 (mg/kg iv); format: ADME, organism-based; conditions: in vivo, read-out: T1/2 beta (converted); in short: as §1
Rattus norvegicus = species on record: Rattus norvegicus; experiment: Compound was evaluated for metabolic stability via In vitro Rat 5E6 cell at 50 uM concentration; format: functional
[8] = Plasma clearance in Male Sprague-Dawley Rat (10 mg/kg iv); format: ADME, organism-based; in short: as §1

Which results are given for `CC(=O)NC[C@H]1CN(c2ccc(N3CCN(C(=O)CO)CC3)c(F)c2)C(=O)O1` [EPEREZOLID]?
F [1]: 100%; bioavailability [2]: 56%; Cmax [3]: 20800 ng/mL; Cmax [4]: 2260 ng/mL; Tmax [5]: 1.33 h; Vd [6]: 0.99 L/kg; half-life [7]: 0.96 h; Remaining at 40 min (Rattus norvegicus): 102%; clearance [8]: 24.9 mL/min/kg
